According to ChEMBL document CHEMBL1142621, “Galloylglucosides from berries of Pimenta dioica” (J Nat Prod, 2000):

What was measured:
Format in all cases: functional
[1] = DPPH radical scavenging activity at 80 uM after 30 mins by spectrophotometric assay
Method in brief: (§1)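 Compounds added to ethanolic DPPH radical solution (100 µM final). Mixtures were vortexed, then kept 30 min at 25 °C in a water bath in the dark. Remaining DPPH was read by absorbance at 517 nm. Scavenging = (A without compound − A with compound)/A without compound × 100. Means with SD from three independent experiments; column differences tested at p < 0.05.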

[2] = DPPH radical scavenging activity at 40 uM after 30 mins by spectrophotometric assay; method in brief: as §1
[3] = DPPH radical scavenging activity at 20 uM after 30 mins by spectrophotometric assay; method in brief: as §1
[4] = DPPH radical scavenging activity at 10 uM after 30 mins by spectrophotometric assay; method in brief: as §1
[5] = DPPH radical scavenging activity at 5 uM after 30 mins by spectrophotometric assay; method in brief: as §1
[6] = DPPH radical scavenging activity at 2.5 uM after 30 mins by spectrophotometric assay; method in brief: as §1

| SMILES | Activity [1] [%] | Activity [2] [%] | Activity [3] [%] | Activity [4] [%] | Activity [5] [%] | Activity [6] [%] |
| --- | --- | --- | --- | --- | --- | --- |
| C=CCc1ccc(O[C@@H]2O[C@H](COC(=O)c3cc(O)c(O)c(O)c3)[C@@H](O)[C@H](O)[C@H]2O)c(OC)c1 | 95.7 | 95.2 | 95.2 | 60.9 | 31.7 | 15 |
| O=C(O)c1cc(O)c(O)c(O)c1 | 95.7 | 94.8 | 86.8 | 61.6 | 34.9 | 19 |
| COc1cc(CC(CO)O[C@@H]2O[C@H](COC(=O)c3cc(O)c(O)c(O)c3)[C@@H](O)[C@H](O)[C@H]2O)ccc1O (mixture of isomers) | 95.6 | 95.3 | 92.4 | 56.9 | 33.1 | 17.7 |
| CC1=CC[C@H](C(C)(C)O[C@@H]2O[C@H](COC(=O)c3cc(O)c(O)c(O)c3)[C@@H](O)[C@H](O)[C@H]2O)CC1 | 95.3 | 95.3 | 90.1 | 46.2 | 24.5 | 12.9 |
| Cc1c(C)c2c(c(C)c1O)CC[C@@](C)(CCC[C@H](C)CCC[C@H](C)CCCC(C)C)O2 | 95.8 | 95.7 | 48.8 | 23.4 | 14 | 8.3 |
| C=CCc1cc(OC)c(O)c(O[C@@H]2O[C@H](COC(=O)c3cc(O)c(O)c(O)c3)[C@@H](O)[C@H](O)[C@H]2O)c1 | 95.8 | 95.7 | 91.2 | 53.6 | 26.8 | 12.2 |
| Cc1cc(C(C)(C)C)c(O)c(C(C)(C)C)c1 | 68 | 47.5 | 28.6 | 16.7 | 11.8 | 6.3 |
| CC1=CC[C@@H](C(C)(C)O[C@@H]2O[C@H](COC(=O)c3cc(O)c(O)c(O)c3)[C@@H](O)[C@H](O)[C@H]2O)CC1 | 95.4 | 95.4 | 88.9 | 48.4 | 26.2 | 14.8 |
